13 compounds from ChEMBL document CHEMBL5126644, “Synthesis and Structural Characterization of Novel Trihalo-sulfone Inhibitors of WNK1” (ACS Med Chem Lett, 2022) can be followed below.

Molecules are shown by their SMILES. Activity calls are given as the source filed them. The rule behind the calls is not given here.

Data set [1] has as its target T1, Serine/threonine-protein kinase WNK1 (Homo sapiens, UniProt Q9H4A3). Kind of data set: Inhibition of TEV cleavage site-fused His6-tagged WNK1 (194 to 483 residues) (unknown origin) expressed in Rosetta (DE3) cells using GST-OSR1(314 to 344) peptide as substrate incubated for 2 hrs by kinase-glo luminescence assay. A general note: In Kinase-Glo more light means more ATP remaining.
Target sequence in this assay (Q9H4A3 whole entry, the tested form may be a part): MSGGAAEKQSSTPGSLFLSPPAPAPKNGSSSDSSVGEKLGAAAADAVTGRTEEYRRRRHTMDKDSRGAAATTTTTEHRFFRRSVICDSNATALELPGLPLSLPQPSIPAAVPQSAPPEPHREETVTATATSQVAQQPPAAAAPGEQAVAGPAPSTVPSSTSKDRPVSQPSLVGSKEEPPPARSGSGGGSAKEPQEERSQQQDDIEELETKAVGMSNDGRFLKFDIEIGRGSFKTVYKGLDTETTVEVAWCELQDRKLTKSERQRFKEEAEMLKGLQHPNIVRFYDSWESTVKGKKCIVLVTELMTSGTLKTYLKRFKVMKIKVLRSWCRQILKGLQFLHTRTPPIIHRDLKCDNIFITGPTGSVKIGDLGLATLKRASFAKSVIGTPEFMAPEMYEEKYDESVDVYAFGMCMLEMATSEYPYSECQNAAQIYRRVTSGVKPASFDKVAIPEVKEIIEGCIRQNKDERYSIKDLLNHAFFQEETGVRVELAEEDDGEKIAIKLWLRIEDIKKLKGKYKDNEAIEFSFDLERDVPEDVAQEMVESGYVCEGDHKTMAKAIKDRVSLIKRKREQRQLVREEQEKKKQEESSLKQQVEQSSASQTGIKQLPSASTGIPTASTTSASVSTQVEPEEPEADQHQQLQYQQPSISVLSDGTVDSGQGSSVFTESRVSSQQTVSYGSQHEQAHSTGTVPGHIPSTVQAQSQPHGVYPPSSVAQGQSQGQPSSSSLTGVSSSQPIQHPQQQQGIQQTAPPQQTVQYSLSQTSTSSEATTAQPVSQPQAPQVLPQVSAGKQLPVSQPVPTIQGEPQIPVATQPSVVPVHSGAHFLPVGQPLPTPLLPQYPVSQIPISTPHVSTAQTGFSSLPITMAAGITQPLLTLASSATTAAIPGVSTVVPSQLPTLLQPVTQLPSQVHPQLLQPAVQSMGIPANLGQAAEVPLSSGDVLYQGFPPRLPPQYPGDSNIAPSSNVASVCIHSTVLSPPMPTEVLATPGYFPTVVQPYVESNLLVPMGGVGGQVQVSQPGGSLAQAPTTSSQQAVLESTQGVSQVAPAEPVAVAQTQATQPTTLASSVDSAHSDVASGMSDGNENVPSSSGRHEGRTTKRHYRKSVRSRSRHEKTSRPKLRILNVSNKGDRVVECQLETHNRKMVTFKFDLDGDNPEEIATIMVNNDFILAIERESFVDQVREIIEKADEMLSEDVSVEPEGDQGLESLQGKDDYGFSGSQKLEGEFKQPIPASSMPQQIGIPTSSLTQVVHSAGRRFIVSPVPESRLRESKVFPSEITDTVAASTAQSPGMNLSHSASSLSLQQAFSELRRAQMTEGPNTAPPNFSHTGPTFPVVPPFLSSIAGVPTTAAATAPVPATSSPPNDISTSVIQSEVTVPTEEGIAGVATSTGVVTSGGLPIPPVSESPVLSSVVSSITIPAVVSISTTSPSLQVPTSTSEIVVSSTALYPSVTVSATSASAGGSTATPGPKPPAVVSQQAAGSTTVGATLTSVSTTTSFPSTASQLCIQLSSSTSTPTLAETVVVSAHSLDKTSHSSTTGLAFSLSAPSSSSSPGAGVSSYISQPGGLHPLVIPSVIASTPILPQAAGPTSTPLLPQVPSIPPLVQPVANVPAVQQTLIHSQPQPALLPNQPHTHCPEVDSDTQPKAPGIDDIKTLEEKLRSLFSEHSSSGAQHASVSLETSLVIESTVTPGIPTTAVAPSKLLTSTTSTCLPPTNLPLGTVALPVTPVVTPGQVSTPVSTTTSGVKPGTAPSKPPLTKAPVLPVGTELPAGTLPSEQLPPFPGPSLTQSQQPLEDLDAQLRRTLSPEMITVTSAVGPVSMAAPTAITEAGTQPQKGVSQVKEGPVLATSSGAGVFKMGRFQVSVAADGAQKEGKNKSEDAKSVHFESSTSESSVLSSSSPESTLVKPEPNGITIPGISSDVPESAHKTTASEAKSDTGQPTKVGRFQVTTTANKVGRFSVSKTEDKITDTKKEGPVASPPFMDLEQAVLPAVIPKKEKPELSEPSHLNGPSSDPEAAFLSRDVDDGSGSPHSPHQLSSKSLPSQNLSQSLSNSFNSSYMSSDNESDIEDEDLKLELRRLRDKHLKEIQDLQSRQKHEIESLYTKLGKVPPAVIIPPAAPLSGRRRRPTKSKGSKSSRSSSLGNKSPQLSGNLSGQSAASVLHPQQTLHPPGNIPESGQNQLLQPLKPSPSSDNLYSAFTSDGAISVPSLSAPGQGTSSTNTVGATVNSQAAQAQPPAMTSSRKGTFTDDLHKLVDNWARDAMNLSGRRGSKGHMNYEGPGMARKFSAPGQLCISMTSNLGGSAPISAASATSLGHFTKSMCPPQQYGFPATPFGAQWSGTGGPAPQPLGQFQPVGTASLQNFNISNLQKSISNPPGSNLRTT

Data set [2] deals with T1, Serine/threonine-protein kinase WNK1. Kind of data set: Inhibition of TEV cleavage site-fused His6-tagged WNK1 (194 to 483 residues) (unknown origin) expressed in Rosetta (DE3) cells using GST-OSR1(314 to 344) peptide as substrate measured after 30 mins by [gamma-32P]-ATP based liquid scintillation counting analysis. Type of data set: biochemical. An outline of the steps: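 Radiometric kinase assay using [γ-32P]ATP at low enzyme concentration. It was chosen over the luminescence format for more precise IC50 determination.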
Target sequence in this assay (Q9H4A3 whole entry, the tested form may be a part): as above

The species entered for a further data set is Homo sapiens. Kind of data set: Selectivity ratio of IC50 for WNK3 (118 to 409 residues) (unknown origin) expressed in Escherichia coli BL21 DE3 to IC50 for TEV cleavage site-fused His6-tagged WNK1 (194 to 483 residues) (unknown origin) expressed in Rosetta (DE3) cells.
Data set [3] addresses T1, Serine/threonine-protein kinase WNK1. Kind of data set: Inhibition of WNK1 (unknown origin) at 10 uM relative to control.
Target sequence in this assay (Q9H4A3 whole entry, looked up, the tested form may be a part): as the sequence (Q9H4A3 whole entry, the tested form may be a part) above
Data set [4] has the same target. Kind of data set: Inhibition of WNK1 in human MDA-MB-231 cells assessed as reduction in OSR1 phosphorylation measured after 24 hrs by Western blot analysis. The data set is classed as cell-based. In short, it runs like this:
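Endogenous OSR1 phosphorylation was measured in MDA-MB-231 breast cancer cells. Experiments were run in triplicate, and an IC50 was derived from the phosphorylation read-out.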
Target sequence in this assay (Q9H4A3 whole entry, the tested form may be a part): as above
A general note: In western blotting, separated proteins are transferred to a membrane and probed.

Data set [5] concerns the target Serine/threonine-protein kinase WNK3 (Homo sapiens) (UniProt Q9BYP7). Kind of data set: Inhibition of WNK3 (unknown origin) at 10 uM relative to control.
Another data set relates to MDA-MB-231. Kind of data set: Cytotoxicity against human MDA-MB-231 cells assessed as cell viability up to 12 uM measured after 24 hrs. The data set is classed as toxicity, cell-based. The following applies: mda-mb-231, 24 h.
Data set [6] concerns the target Mitogen-activated protein kinase 9 (Homo sapiens) (UniProt P45984). Kind of data set: Inhibition of JNK2 (unknown origin) at 10 uM.
The target in data set [7] is Mitogen-activated protein kinase 10 (Homo sapiens) (UniProt P53779). Kind of data set: Inhibition of JNK3 (unknown origin) at 10 uM.
Data set [8] addresses Serine/threonine-protein kinase WNK2 (Homo sapiens) (UniProt Q9Y3S1). Kind of data set: Inhibition of WNK2 (unknown origin) at 10 uM relative to control.

Serine/threonine-protein kinase WNK2 (Homo sapiens), sequence (Q9Y3S1 whole entry): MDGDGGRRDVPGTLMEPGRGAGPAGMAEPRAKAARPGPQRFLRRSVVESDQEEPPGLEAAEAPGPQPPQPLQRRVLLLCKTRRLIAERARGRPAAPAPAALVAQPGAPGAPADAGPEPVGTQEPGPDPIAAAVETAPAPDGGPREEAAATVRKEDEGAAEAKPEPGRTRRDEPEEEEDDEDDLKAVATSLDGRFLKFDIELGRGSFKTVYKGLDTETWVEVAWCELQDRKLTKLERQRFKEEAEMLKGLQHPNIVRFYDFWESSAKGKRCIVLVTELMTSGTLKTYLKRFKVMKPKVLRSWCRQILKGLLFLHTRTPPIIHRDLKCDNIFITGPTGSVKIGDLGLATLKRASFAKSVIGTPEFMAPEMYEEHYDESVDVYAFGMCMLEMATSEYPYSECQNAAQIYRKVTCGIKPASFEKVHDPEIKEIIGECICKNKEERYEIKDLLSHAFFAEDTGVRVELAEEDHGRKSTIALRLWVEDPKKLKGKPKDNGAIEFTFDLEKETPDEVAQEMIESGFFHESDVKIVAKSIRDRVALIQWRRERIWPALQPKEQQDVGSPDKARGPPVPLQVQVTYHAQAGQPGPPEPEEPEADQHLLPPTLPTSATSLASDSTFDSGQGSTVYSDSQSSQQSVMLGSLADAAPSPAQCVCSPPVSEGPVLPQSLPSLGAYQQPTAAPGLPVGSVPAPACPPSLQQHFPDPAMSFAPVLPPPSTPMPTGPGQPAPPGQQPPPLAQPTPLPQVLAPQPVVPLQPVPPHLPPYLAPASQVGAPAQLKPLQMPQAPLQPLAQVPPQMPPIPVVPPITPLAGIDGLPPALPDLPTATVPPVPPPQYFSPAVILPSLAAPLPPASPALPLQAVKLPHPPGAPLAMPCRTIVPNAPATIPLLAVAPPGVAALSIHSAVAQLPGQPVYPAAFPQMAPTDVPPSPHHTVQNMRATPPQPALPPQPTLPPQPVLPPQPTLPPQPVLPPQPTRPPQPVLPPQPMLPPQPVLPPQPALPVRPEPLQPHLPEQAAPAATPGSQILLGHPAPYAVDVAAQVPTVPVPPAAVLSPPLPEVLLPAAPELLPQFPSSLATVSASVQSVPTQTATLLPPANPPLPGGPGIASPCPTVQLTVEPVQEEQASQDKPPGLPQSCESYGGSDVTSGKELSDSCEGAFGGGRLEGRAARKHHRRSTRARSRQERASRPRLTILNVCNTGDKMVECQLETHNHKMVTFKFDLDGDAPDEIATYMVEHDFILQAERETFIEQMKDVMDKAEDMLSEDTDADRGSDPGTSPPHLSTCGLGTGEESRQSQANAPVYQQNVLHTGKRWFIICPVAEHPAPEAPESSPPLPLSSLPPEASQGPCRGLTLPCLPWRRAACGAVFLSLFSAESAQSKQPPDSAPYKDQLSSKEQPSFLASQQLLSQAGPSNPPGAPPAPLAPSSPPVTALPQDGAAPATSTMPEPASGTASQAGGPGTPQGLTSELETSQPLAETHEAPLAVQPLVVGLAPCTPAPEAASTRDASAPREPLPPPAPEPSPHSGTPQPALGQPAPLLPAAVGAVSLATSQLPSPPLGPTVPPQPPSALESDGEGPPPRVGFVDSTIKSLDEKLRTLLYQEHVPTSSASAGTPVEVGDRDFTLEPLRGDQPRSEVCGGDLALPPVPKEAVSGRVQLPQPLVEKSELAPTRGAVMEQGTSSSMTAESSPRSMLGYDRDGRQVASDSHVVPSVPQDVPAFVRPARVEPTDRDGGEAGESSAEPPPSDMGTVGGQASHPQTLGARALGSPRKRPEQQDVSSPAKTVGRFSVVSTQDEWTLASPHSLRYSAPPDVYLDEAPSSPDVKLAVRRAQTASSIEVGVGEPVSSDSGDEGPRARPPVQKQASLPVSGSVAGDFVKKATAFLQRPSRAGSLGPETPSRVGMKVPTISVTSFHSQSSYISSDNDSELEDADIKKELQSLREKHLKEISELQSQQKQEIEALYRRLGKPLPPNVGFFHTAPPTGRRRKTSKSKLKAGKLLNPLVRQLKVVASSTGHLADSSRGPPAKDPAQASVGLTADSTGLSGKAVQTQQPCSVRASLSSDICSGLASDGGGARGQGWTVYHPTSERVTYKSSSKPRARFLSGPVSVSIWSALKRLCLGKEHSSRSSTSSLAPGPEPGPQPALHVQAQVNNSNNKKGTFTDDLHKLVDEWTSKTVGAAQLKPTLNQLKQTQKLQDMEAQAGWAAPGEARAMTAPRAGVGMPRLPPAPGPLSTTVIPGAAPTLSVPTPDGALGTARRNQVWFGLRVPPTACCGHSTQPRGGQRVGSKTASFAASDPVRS

On to `O=[N+]([O-])c1cc(S(=O)(=O)C(Cl)(Cl)Br)ccc1Nc1ccccc1`, for which the IC50 (usually the concentration at which inhibition is half-maximal) in data set [1] was determined as 76 µM; in data set [2], 7.2 µM.

Take `O=[N+]([O-])c1cc(S(=O)(=O)C(Cl)(Cl)Br)ccc1NC1CCCC1`: the values for the concentration for half-maximal inhibition (IC50) in [1] and in data set [2] were 93 µM and 6.5 µM, respectively.

With `O=[N+]([O-])c1ccccc1NC1CCCCC1`, the half-maximal inhibitory concentration (IC50) in data set [1] is over 1000 µM.

As to `O=[N+]([O-])c1cc(S(=O)(=O)C(F)(F)F)ccc1NC1CCCCC1`, the IC50 in data set [1] and in data set [2] was over 1000 µM each time.

In turn, `O=S(=O)(c1ccc(NC2CCCCC2)cc1)C(Cl)(Cl)Br` came in with a half-maximal inhibitory concentration (IC50) in data set [1] of over 1000 µM.

With `O=[N+]([O-])c1cc(S(=O)(=O)C(Cl)(Cl)Br)ccc1NC1CCCCC1`, the Ratio IC50 in the data set listed under Homo sapiens was 10. In addition, the 50% inhibitory concentration (IC50) in data set [1] stood at 4 µM; in [4], 4.3 µM; in data set [2], 1.6 µM. Further, the inhibition in [3] and in [5] was 20% in each case. In addition, the Activity entry in the data set on MDA-MB-231 is “Non-Toxic”.

Take `O=[N+]([O-])c1cc(S(=O)(=O)C(Cl)(Cl)Cl)ccc1NC1CCCCC1`: the half-maximal inhibitory concentration (IC50) in [1] was over 1000 µM.

`CCS(=O)(=O)c1ccc(NC2CCCCC2)c([N+](=O)[O-])c1` showed an IC50 in [1] of over 1000 µM.

Compound `O=[N+]([O-])c1cc(S(=O)(=O)C(Cl)Cl)ccc1NC1CCCCC1` displayed a concentration for half-maximal inhibition (IC50) in data set [1] of over 1000 µM.

On to `O=[N+]([O-])c1cc(S(=O)(=O)C(Cl)(Cl)Br)ccc1NCc1ccco1`, for which the IC50 in data set [1] amounted to 15 µM; in data set [2], 5 µM.

`CN1CCN(c2ccc(S(=O)(=O)C(Cl)(Cl)Br)cc2[N+](=O)[O-])CC1` returned a half-inhibitory concentration (IC50) in [1] of over 1000 µM.

As to `O=[N+]([O-])c1cc(S(=O)(=O)C(Cl)(Cl)Br)ccc1NCCCc1ccccc1`, the inhibition entry in [6] and in data set [7] was “Active” in each case. For the same compound, the concentration for half-maximal inhibition (IC50) in data set [1] came out at 79 µM; in data set [2], 6 µM. Besides, the inhibition in [3] and in data set [8] was 20% in each case.

The compound `CS(=O)(=O)c1ccc(NC2CCCCC2)c([N+](=O)[O-])c1` showed an IC50 in [1] of over 1000 µM.
